Assay results from ChEMBL document CHEMBL1135893, “Synthesis and mode of action of hydrophobic derivatives of the glycopeptide antibiotic eremomycin and des-(N-methyl-D-leucyl)eremomycin against glycopeptide-sensitive and -resistant bacteria” (J Med Chem, 2002).
pIC50: −log10 of the molar value.

Legend:
[1] = tested on: Staphylococcus haemolyticus; test: Antibacterial activity evaluated as minimum inhibitory concentration against 602 Staphylococcus haemolyticus; parameters: unit not given beside the values
Nucleic Acid [2] = test: Inhibition of the peptidoglycan synthesis in the absence of dipeptide bonding using UDP-MurNAc-tetrapeptide; assay type: nucleic-acid assay
Method in brief: (§1)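 Peptidoglycan synthesis run on filter plates with E. coli OV58 (pTA9) membranes, UDP-MurNAc-pentapeptide or UDP-MurNAc-tetrapeptide plus UDP-N-acetyl-[14C]-D-glucosamine as substrates; radiolabel incorporation into peptidoglycan measured. IC50 from at least six drug concentrations in duplicate, fitted by four-parameter logistic nonlinear regression.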

Nucleic Acid [3] = test: Inhibition of the peptidoglycan synthesis in the absence of dipeptide bonding using UDP-MurNAc-pentapeptide; assay type: nucleic-acid assay
Method in brief: as §1

Enterococcus faecium [4] = test: Antibacterial activity evaluated as minimum inhibitory concentration against 569 Enterococcus faecium (GRE); assay type: functional
Method in brief: (§2)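 Broth microdilution in Mueller Hinton broth per NCCLS procedure; repeat results usually identical, always within 2-fold. GISA strains 3797 (HIP-5836 New Jersey) and 3798 (HIP-5827 Michigan); 533 S. epidermidis and 602 S. haemolyticus are clinical isolates; vancomycin-resistant enterococci have confirmed genotype.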

Nucleic Acid [5] = test: Ratio UDP-MurNAc-tetrapeptide to UDP-MurNAc-Pentapeptide; assay type: nucleic-acid assay
Staphylococcus aureus [6] = test: Antibacterial activity evaluated as minimum inhibitory concentration against 3797 Staphylococcus aureus (GISA); assay type: functional; parameters: unit not given beside the values
Method in brief: as §2

[7] = tested on: Staphylococcus epidermidis; test: Antibacterial activity evaluated as minimum inhibitory concentration against 533 Staphylococcus epidermidis; assay type: functional
Method in brief: as §2

Staphylococcus aureus [8] = test: Antibacterial activity evaluated as minimum inhibitory concentration against 3798 Staphylococcus aureus (GISA); assay type: functional; parameters: unit not given beside the values
Method in brief: as §2

Enterococcus faecalis [9] = test: Antibacterial activity evaluated as minimum inhibitory concentration against 560 Enterococcus faecalis (GRE); assay type: functional
Method in brief: as §2

Enterococcus faecalis [10] = test: Antibacterial activity evaluated as minimum inhibitory concentration against 559 Enterococcus faecalis (GSE); assay type: functional; parameters: unit not given beside the values
Method in brief: as §2

Enterococcus faecium [11] = test: Antibacterial activity evaluated as minimum inhibitory concentration against 568 Enterococcus faecium (GSE); assay type: functional
Method in brief: as §2

pIC50 (Nucleic Acid [2]): 4.88
pIC50 (Nucleic Acid [3]): 5.74
MIC (Enterococcus faecium [4]): 4
Ratio (Nucleic Acid [5]): 7.3
MIC (Staphylococcus aureus [6]): 4
MIC [7]: 0.5
MIC (Staphylococcus aureus [8]): 4
MIC (Enterococcus faecalis [9]): 8
MIC (Enterococcus faecalis [10]): 0.5
MIC (Enterococcus faecium [11]): 0.5
Structure (SMILES): CCCCCCCCCCN[C@]1(C)C[C@H](O[C@@H]2[C@H](Oc3c4cc5cc3Oc3ccc(cc3Cl)[C@@H](O)[C@@H](NC(=O)[C@@H](CC(C)C)NC)C(=O)N[C@@H](CC(N)=O)C(=O)N[C@H]5C(=O)N[C@H]3C(=O)N[C@H](C(=O)N[C@H](C(=O)O)c5cc(O)cc(O)c5-c5cc3ccc5O)[C@H](O[C@H]3C[C@@](C)(N)[C@@H](O)[C@@H](C)O3)c3cccc(c3)O4)O[C@@H](CO)[C@H](O)[C@H]2O)O[C@H](C)[C@@H]1O
MIC [1]: 0.5
